Compound activity: PubChem, several laboratories
Shown are actives, neighbours in structure and some others; about 3.8% of the full set was active somewhere.
CSC inhib: cancer stem cell inhibition; cancer stem cell-like cells viability, luminescence; inhibition, % at 7.5 µM; actives 1.1% (n = 300,000); AID 2717; in the data active means inhibition above about 75%; tested in HMLE shEcad cells
TMEM16A act: mouse TMEM16A channel activation, primary screen. HEK293 TMEM16A/YFP-H148Q/I152L, iodide quench fluorescence; stronger effect = lower value. actives 0.3% (n = 340,000). Q8BHY3. AID 623877. B-score at 10 µM;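 active means fluorescence-ratio B-score plate-corrected deviation score at least 3 library SD below zero, with starting fluorescence score within 5 deviations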;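 further: channel opened by trigger with iodide after compound preincubation; score built on the fluorescence ratio of max minus min over baseline; more negative score means more quench and so TMEM16A activation or potentiation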
MC4R barr agon: human MC4R agonism via beta-arrestin; actives 0.98% (n = 360,000); P32245; U2OS MC4R beta-arrestin complementation, luminescence; percent of melanotan II response, DMSO zero; activation, % at 8.9 µM; AID 540308;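 active means activation above a per-plate cutoff, the mean activation of sample wells on that plate plus 3 SD, cut at about 8% in these data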
TMEM16A inh: blocks the mouse calcium-activated chloride channel TMEM16A; actives 1.2% (n = 310,000); Q8BHY3; HEK293 TMEM16A/YFP iodide influx fluorescence, ionomycin; normalized B-score (activity score, 25-100; higher = stronger inhibition) at 10 µM; AID 588511;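 active means ratio plate-corrected score three or more library SD toward inhibition, starting fluorescence score within five deviations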;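 further: score derived from kinetic fluorescence span divided by baseline fluorescence per well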
Beta cell apopt: beta cell apoptosis inhibition | INS-1E cytokine-induced death, ATP luminescence, 48 h; percent of positive-control rescue, neutral wells zero | protection from apoptosis, % (concentration not given with the values) | actives 0.8% (n = 300,000) | AID 435005;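 active means Every replicate reaches about 75%, or at least half do and their mean reaches it too, limit read from the data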;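 further: higher means more ATP so stronger rescue from cytokine killing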
MC4R antagonist: antagonists of human melanocortin 4 receptor (MC4R); AID 540295; MC4R-expressing cells, MTII-stimulated cAMP, LANCE TR-FRET; P32245; inhibition, % at 6.5 µM; actives 0.48% (n = 360,000);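 active means inhibition above its plate's cutoff, the mean of tested wells on that plate plus 3 SD, cut at about 29% in these data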
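Assay system: human MC4R-expressing U2OS cells; reagent: Melanotan II stimulation of cells; dosing: 6.5 µM single dose; timing: compound 30 min, challenge 1 h, detection 1 h; signal: TR-FRET cAMP assay; replicates: one well per compound, no replicates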
TMEM16A reconf: re-confirmation of mouse TMEM16A chloride channel inhibitors | HEK293 TMEM16A/YFP-H148Q, iodide quench fluorescence; ionomycin added to raise cell calcium | inhibition, % at 10 µM | shares compounds with TMEM16A inh | actives 39% (n = 2,300);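 active means mean duplicate percent inhibition, scaled so buffer wells are 0 and the reference blocker 100, over three buffer SD above buffer mean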
HEK293 Ca mobil: calcium mobilization counter-screen hit for TMEM16A inhibitor series; AID 652231; calcium response (% of ionomycin), % at 10 µM; shares compounds with TMEM16A inh; actives 2% (n = 2,300); TMEM16A/YFP HEK293, Fluo4 calcium mobilization;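 active means duplicate-averaged calcium signal over 20% of the ionomycin maximum, relative to buffer baseline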;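 further: each well's signal is peak minus trough fluorescence divided by its pre-addition baseline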
Parental YFP cnt: counter-screen for TMEM16A inhibitors: effect in parental YFP-HEK293 cells. shares compounds with TMEM16A inh. iodide YFP quench, ionomycin. YFP ratio F(max-min)/F0 at 10 µM. 2,300 tested, under 10 active. AID 652233;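 active means yellow fluorescent protein signal ratio exceeding the buffer control mean by over 5 SD of those controls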;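 further: ratio is mean of duplicate wells from kinetic YFP trace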
ClC-1 inh: blocks the rat ClC-1 voltage-dependent chloride channel; CHO ClC-1-YFP, iodide influx fluorescence quench; iodide control reads 0, buffer control 100; ratio percent, % at 10 µM; shares compounds with TMEM16A inh; AID 652236; 2,300 tested, under 10 active;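 active means duplicate-mean ratio percent above the mean of iodide-only control wells, which defines zero, plus 5 of their SD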;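 further: higher percent means stronger block of ClC-1 iodide influx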
Hits are given with their value.

What do the screens show for `CCOc1cc(S(=O)(=O)NCc2cccs2)ccc1Cl`?
CSC inhib: inactive; TMEM16A act: inactive; MC4R barr agon: inactive; TMEM16A inh: inactive; Beta cell apopt: inactive; MC4R antagonist: inactive

How did Cc1cccc(NC(=O)c2nc[nH]c2C(=O)Nc2cc(Br)ccc2F)c1 do in these assays?
MC4R barr agon: inactive; MC4R antagonist: inactive

How did CCOC(=O)c1ccccc1NC1c2ccccc2C(=O)N1c1cc(C)ccn1 (centres undefined) do in these assays?
TMEM16A act: inactive; MC4R barr agon: inactive; TMEM16A inh: 100; Beta cell apopt: inactive; MC4R antagonist: inactive; TMEM16A reconf: inactive; HEK293 Ca mobil: inactive; Parental YFP cnt: inactive; ClC-1 inh: inactive

What do the screens show for `CC1=C(C(=O)OCc2ccccc2)C(c2ccc(-c3ccccc3)cc2)NC(=O)N1CCCCCC(=O)O` (centres undefined)?
CSC inhib: inactive; TMEM16A act: inactive; MC4R barr agon: inactive; TMEM16A inh: 100; Beta cell apopt: inactive; MC4R antagonist: inactive; TMEM16A reconf: 31%; HEK293 Ca mobil: inactive; Parental YFP cnt: inactive; ClC-1 inh: inactive

Results for O=C(CCc1ccc(S(=O)(=O)N2CCOCC2)cc1)Nc1ccc(F)cc1[N+](=O)[O-] ?
CSC inhib: inactive; TMEM16A act: inactive; MC4R barr agon: inactive; Beta cell apopt: inactive; MC4R antagonist: inactive

How did O=C(COC(=O)c1ccc([N+](=O)[O-])o1)Nc1ccc2c(c1)OC(F)(F)O2 do in these assays?
MC4R barr agon: inactive; MC4R antagonist: inactive

What do the screens show for `COc1ccc(C(=O)OCCc2ccc(O)cc2)cc1`?
CSC inhib: inactive; TMEM16A act: inactive; MC4R barr agon: inactive; TMEM16A inh: 25; Beta cell apopt: inactive; MC4R antagonist: inactive; TMEM16A reconf: inactive; HEK293 Ca mobil: inactive; Parental YFP cnt: inactive; ClC-1 inh: inactive

How did CC(=O)Oc1ccc(C(=O)Nc2nnc(C)s2)cc1 do in these assays?
CSC inhib: inactive; TMEM16A act: inactive; MC4R barr agon: inactive; TMEM16A inh: inactive; MC4R antagonist: inactive; TMEM16A reconf: inactive; HEK293 Ca mobil: inactive; Parental YFP cnt: inactive; ClC-1 inh: inactive

Results for COc1ccccc1CNC(=O)COC(=O)CCN1C(=O)C2CC=CCC2C1=O (centres undefined) ?
MC4R barr agon: inactive; MC4R antagonist: inactive

What do the screens show for `CC(C)c1ccc(N(C(=O)c2ccco2)C(C(=O)NC2CCCC2)c2ccncc2)cc1` (centres undefined)?
TMEM16A act: inactive; MC4R barr agon: inactive; TMEM16A inh: inactive; Beta cell apopt: inactive; MC4R antagonist: inactive

What do the screens show for `NC1=NC[C@H](Cc2ccccc2)N1CCCCC1CCCCC1`?
CSC inhib: inactive; TMEM16A act: inactive; MC4R barr agon: inactive; TMEM16A inh: 25; Beta cell apopt: 112.1; MC4R antagonist: inactive; TMEM16A reconf: 38.0%; HEK293 Ca mobil: inactive; Parental YFP cnt: inactive; ClC-1 inh: inactive
